# How the values were obtained:
# K562 = experiment: Antiproliferative activity against human K562 cells after 48 hrs by MTT assay; type: functional; details: K562, 48 h
# Outline: (§1)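 Log-phase cells, harvested by trypsinization, seeded 24 h, then exposed to a range of compound concentrations for 48 h. Culture in RPMI 1640 with 4% FBS, penicillin/streptomycin, 37°C, 5% CO2. DMSO below 1% final; 5-Fu as positive control. Readout is MTT (0.5 mg/mL, 4 h), formazan dissolved in DMSO, absorbance at 570 nm. GI50 = 50% growth inhibition versus untreated cells; means ± SD of at least two independent experiments.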
# SH-SY5Y [1] = experiment: Antiproliferative activity against human SH-SY5Y cells after 48 hrs by MTT assay; type: functional; outline: as §1
# AGS = experiment: Antiproliferative activity against human AGS cells after 48 hrs by MTT assay; type: functional; outline: as §1
# Tubulin (Sus scrofa) = experiment: Inhibition of pig brain tubulin polymerization at 10 uM by spectrophotometry relative to control
# [2] = Cytotoxicity against mouse HT22 cells after 48 hrs by MTT assay; type: cell-based, HT-22
# Outline: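 MTT readout after 48 h exposure; CC50 is the 50% cytotoxic concentration, mean of three repeated experiments.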
# [3] = Selectivity ratio of GI50 for human K562 cells to GI50 for human SH-SY5Y cells; type: functional
# [4] = Selectivity ratio of GI50 for human AGS cells to GI50 for human SH-SY5Y cells; type: functional
# [5] = Selectivity index, ratio of GI50 for mouse HT22 cells to GI50 for human SH-SY5Y cells; type: toxicity; details: HT22 cells and SH-SY5Y cells, read-out: RatioGI50
# SH-SY5Y [6] = experiment: Potency index, ratio of 5-Fu GI50 to test compound GI50 for human SH-SY5Y cells; type: functional
Compound,GI50 (K562) [µM],GI50 (SH-SY5Y [1]) [µM],GI50 (AGS) [µM],inhibition (Tubulin (Sus scrofa)) [%],CC50 at 48 h [2] [µM],RatioGI50 [3],RatioGI50 [4],selectivity ratio [5],RatioGI50 (SH-SY5Y [6])
COc1ccc(N(C)c2ncnc3[nH]cnc23)cc1,> 100,> 100,> 100,,,,,,
O=c1[nH]cc(F)c(=O)[nH]1 [FLUOROURACIL],19,12,25,,,,,,
COc1ccc(Cn2cnc3c(N(C)c4ccc(OC)cc4)nc(Cl)nc32)cc1,> 100,31,> 100,,,,,,
COc1ccc(N(C)c2nc(Cl)nc3c2ncn3Cc2ccc(OC)c(OC)c2)cc1,27,7.3,56,25,,,,,
COc1ccc(N(C)c2ncnc3c2ncn3Cc2cc(OC)c(OC)c(OC)c2)cc1,> 100,0.26,> 100,20,23,>230,>230,88,46
COc1ccc(N(C)c2nc(Cl)nc3c2ncn3Cc2cc(OC)cc(OC)c2)cc1,42,> 100,69,,,,,,
COc1ccc(Cn2cnc3c(N(C)c4ccc(OC)cc4)ncnc32)cc1,> 100,27,> 100,,,,,,
COc1ccc(Cn2cnc3c(Cl)nc(Cl)nc32)cc1OC,7,5.5,11,22,,,,,
COc1ccc(N(C)c2nc(Cl)nc3c2ncn3Cc2cc(OC)c(OC)c(OC)c2)cc1,41,3,85,12,,,,,
COc1ccc(N(C)c2ncnc3c2ncn3Cc2cc(OC)cc(OC)c2)cc1,42,> 100,> 100,,,,,,
COc1ccc(N(C)c2nc(Cl)nc3[nH]cnc23)cc1,> 100,> 100,30,,,,,,
